Screens deposited in PubChem BioAssay by several laboratories.
Apaf1 inhib: blocks human Apaf-1 apoptosome activity; reconstituted apoptosome caspase-3 activity, DEVD-Rh110 fluorescence; 0.71% of 330,000 active; O14727; inhibition, % at 20 µM; active = inhibition of at least 40% at 20 µM
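Material: biochemical Apaf-1 apoptosome reconstitution. Medium: Hepes buffer, pH 7.5. Also added: cytochrome c activation, bis-DEVD rhodamine 110 substrate. Timing: 30 min compound preincubation, 50 min activation, room temperature. Measured by: rhodamine 110 fluorescence at Ex 480/Em 540 nm.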
MEKK3 PB1 HTS: MEKK3-MEK5 PB1 interaction, increase or decrease. Q99759. bead-based flow cytometry, Alexa488-MEK5 binding to MEKK3; actives lie on both sides; 0 = blocked by unlabeled MEK5, 100 = vehicle. binding response (% of control), % at 10 µM. AID 1529. 1.4% of 290,000 active;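 active = binding response more than 3 SD above or below the average of its plate-row segment, actives on both sides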;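 also: Alexa488 bead fluorescence after subtracting the streptavidin-only scavenger bead signal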
MEKK2 WT-MEK5: raises or lowers MEK5 binding to wildtype human MEKK2 PB1 domain; bead flow cytometry, Alexa488-MEK5 binding to MEKK2 WT; actives lie on both sides; Q9Y2U5; binding response (% of control), % at 10 µM; 1.1% of 290,000 active; in the data active = binding response below about 67% or above about 130%
MEKK2 mut-MEK5: signal of MEK5 binding to mutant human MEKK2 PB1 domain | bead flow cytometry, Alexa488-MEK5 binding to MEKK2 mutant | percent response, % at 10 µM | 0.35% of 290,000 active | AID 1530; in the data active = percent response above about 24%, passing the limit was not always enough
PREPL inhibitor: human PREPL enzyme inhibition; Q4J6C6; recombinant PREPL, fluorescence polarization activity-based probe; inhibition, % at 5.96 µM; 0.68% of 320,000 active; in the data active = inhibition above about 43%
Target sequence (Q4J6C6 whole entry, looked up): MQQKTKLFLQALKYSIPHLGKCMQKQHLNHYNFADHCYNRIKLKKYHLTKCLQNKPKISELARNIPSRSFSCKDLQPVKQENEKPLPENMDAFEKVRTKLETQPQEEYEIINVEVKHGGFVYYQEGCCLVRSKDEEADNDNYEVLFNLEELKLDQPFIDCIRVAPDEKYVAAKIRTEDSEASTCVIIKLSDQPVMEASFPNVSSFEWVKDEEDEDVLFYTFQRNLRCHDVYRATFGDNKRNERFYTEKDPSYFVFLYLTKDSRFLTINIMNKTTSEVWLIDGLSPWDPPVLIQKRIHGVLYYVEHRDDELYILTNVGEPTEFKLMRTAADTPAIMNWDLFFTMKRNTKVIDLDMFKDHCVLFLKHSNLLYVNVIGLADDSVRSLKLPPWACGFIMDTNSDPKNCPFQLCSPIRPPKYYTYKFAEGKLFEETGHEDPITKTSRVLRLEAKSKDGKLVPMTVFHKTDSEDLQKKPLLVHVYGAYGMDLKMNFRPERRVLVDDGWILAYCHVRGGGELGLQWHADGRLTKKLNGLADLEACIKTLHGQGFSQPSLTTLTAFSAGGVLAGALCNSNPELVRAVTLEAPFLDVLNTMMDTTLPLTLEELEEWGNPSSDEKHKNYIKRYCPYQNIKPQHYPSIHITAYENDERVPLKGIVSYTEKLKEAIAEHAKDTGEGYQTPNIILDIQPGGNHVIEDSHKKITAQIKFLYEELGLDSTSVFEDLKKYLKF
UBC13 polyUb: human UBC13 polyubiquitination inhibition. P61088. UBC13 polyubiquitin chain formation, TR-FRET. inhibition, % at 20 µM. 0.47% of 330,000 active. AID 485273; in the data active = inhibition above about 45%, passing the limit was not always enough
Of the large screens only hits and unclear results are named; the others gave an inactive call; ! = not active in a repeat; [ ] = dose if it differs, or a comment. Compounds with a hit are over-represented: about 3.1% of the library has one in this group of screens.

O=C(Nc1nccs1)c1c(O)c2c(n(Cc3ccco3)c1=O)CCCC2	MEKK2 WT-MEK5 -4.0
CN1CCN(c2nc3ccccn3c(=O)c2C=C2C(=O)N(C)C(=O)N(C)C2=O)CC1	MEKK3 PB1 HTS 135
CCCCn1c(N)c(C(=O)NCCN2CCOCC2)c2nc3ccccc3nc21	none
CCCCn1c(NC(=O)c2ccc(Br)o2)c(C(=O)OCC)c2nc3ccccc3nc21	Apaf1 inhib 79
CN1CC[C@@H](c2ccc(F)cc2)[C@H](COc2ccc3c(c2)OCO3)C1	none (no result: Apaf1 inhib, PREPL inhibitor, UBC13 polyUb)
CC(C)(C)NC(=O)NC(=O)CN1CC=C(c2ccccc2)CC1	MEKK2 mut-MEK5 60
CC(C)c1ccc(N2C(=O)NC(=O)/C(=C/C=C/c3ccco3)C2=O)cc1	MEKK2 WT-MEK5 60[inhibitor] (no result: Apaf1 inhib, UBC13 polyUb)
CCc1ccccc1NC(=O)CN1CCN(C(=O)COc2ccccc2C#N)CC1	none (no result: MEKK3 PB1 HTS, MEKK2 WT-MEK5, MEKK2 mut-MEK5)
CN1CC[C@]2(c3cccc(O)c3)Cc3nc4ccccc4cc3C[C@H]2C1	MEKK3 PB1 HTS 62![inhibitor] (no result: Apaf1 inhib, PREPL inhibitor, UBC13 polyUb)
COC(=O)C1=C(c2ccc(OC)c(OC)c2)C[C@@H]2CC[C@H]1N2C(=O)N1CCCC1	none (no result: MEKK3 PB1 HTS, MEKK2 WT-MEK5, MEKK2 mut-MEK5)
OCCN1C2CCC1CC(O)(c1ccc(F)cc1)C2 (centres undefined)	none
Cc1cc(/C=C2/C(=O)NC(=O)N(C)C2=O)c(C)n1-c1ccccc1	none
CC1(C)OC(c2ccccc2)=C/C(=C/C=C2C(=O)NC(=S)NC2=O)O1	MEKK3 PB1 HTS 73[inhibitor], MEKK2 WT-MEK5 -5.0[inhibitor]
COc1ccc2c(c1)NP(=S)(Oc1ccccc1)N2 (centres undefined)	Apaf1 inhib 50
CC(C)CCNC(=O)c1c(N)n(CC2CCCO2)c2nc3ccccc3nc12 (centres undefined)	Apaf1 inhib 91
COC(=O)C1=C(c2ccc(F)cc2F)C[C@@H]2CC[C@H]1N2C(=O)N1CCCCC1	none (no result: MEKK3 PB1 HTS, MEKK2 WT-MEK5, MEKK2 mut-MEK5)
CCCCNS(=O)(=O)c1ccc(OCC(=O)N2CCN(Cc3ccc4c(c3)OCO4)CC2)cc1	none
Cc1ccc(N2C(=O)NC(=O)/C(=C/C=C/c3ccco3)C2=O)cc1	none
CN1CCC(=O)N(CCN=[N+]=[N-])CC1	none
CCC(=NCc1ccc2c(c1)OCO2)c1c(O)n(C2CCCCC2)c(=O)[nH]c1=O	PREPL inhibitor 45
COc1cccc(NP(=O)(Oc2ccccc2)Oc2ccccc2)c1	none
O=C1CN=C(c2ccccc2)c2cc(Br)ccc2N1Cc1cc(=O)n2ccccc2n1	PREPL inhibitor 50
COC(=O)C1=CO[C@@H](C)[C@@H]2CN3CC[C@]4(C(=O)Nc5ccccc54)[C@@H]3C[C@H]12	MEKK3 PB1 HTS 138
COc1ccc2[nH]c(C)c(CCNCc3cc(OC)c(OC)c(OC)c3)c2c1	none
CN1C(=O)C(=Cc2sc(=O)n(-c3ccccc3)c2N2CCCCC2)C(=O)N(C)C1=O	none (no result: Apaf1 inhib, PREPL inhibitor, UBC13 polyUb)
O=C(CN1CC=C(c2ccccc2)CC1)NC(=O)NC1CCCCC1	none
CCN1CCN(c2cc(N3CCCC3)c(F)cc2[N+](=O)[O-])CC1	MEKK3 PB1 HTS 159
COC(=O)C1=C(c2ccc(Cl)c(C(F)(F)F)c2)C[C@@H]2CC[C@H]1N2C(=O)NCc1cc(C)oc1C(F)(F)F	none (no result: MEKK3 PB1 HTS, MEKK2 WT-MEK5, MEKK2 mut-MEK5)
CCCN1CCc2cc(O)cc3c2[C@H]1Cc1ccc(O)c(O)c1-3	Apaf1 inhib 45
CC[C@@H]1C=CC=CC[C@H](C)[C@@H](O)[C@@H](C)C(=O)[C@H](C)[C@@H](O)[C@H](C)C(=O)[C@H](C)[C@@H](O)[C@H](C)C=CC(=O)O[C@H]2[C@@H](C)[C@@H](CC1)O[C@@]1(CC[C@@H](C)[C@@H](C[C@H](C)O)O1)[C@@H]2C	UBC13 polyUb 59
Cc1ccccc1N1C(=O)/C(=C/c2ccco2)C(=O)NC1=S	MEKK3 PB1 HTS 82[inhibitor], PREPL inhibitor 46 (no result: Apaf1 inhib, UBC13 polyUb)
CCC(C)NC(=O)c1c(N)n(Cc2ccc3c(c2)OCO3)c2nc3ccccc3nc12 (centres undefined)	Apaf1 inhib 96
FC(F)(F)Oc1ccc(NC2=NCCCS2)cc1	none
